Measurements published in ChEMBL document CHEMBL2021788, “Cytotoxic cardiac glycosides and other compounds from Asclepias syriaca” (J Nat Prod, 2012).

Experiments:
[1] = test system: SK-BR-3; test: Cytotoxicity against human SK-BR-3 cells after 72 hrs by CellTiter-Glo assay; assay type: functional, cell-based; conditions: SK-BR-3, 72 h
How it was run: (§1)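 Breast lines (normal Hs578Bst; cancer Hs578T, T47D, Sk-Br-3, MCF-7) seeded at 3000 cells/well in 384-well plates, attached overnight. Compound dispensed acoustically at 14 concentrations spanning 0.002−40 μM, 72 h incubation. Viability by CellTiter-Glo luminescence read after 2 min shaking and 15 min stabilization. Triplicate dose−response curves, data normalized to median, IC50 from curve fit.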

[2] = test system: Hs-578T; test: Cytotoxicity against human Hs578T cells at 40 uM after 72 hrs by CellTiter-Glo assay relative to untreated control; assay type: functional, cell-based
How it was run: (§2)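 Hs578T or Hs578Bst cells plated at 3000/well in 384-well format, grown overnight, then exposed to 40 μM (top of a 14-point 0.002−40 μM series) for 72 h. CellTiter-Glo luminescence after 2 min shaking plus 15 min stabilization; viability given as percent of control, n = 3, ± SD.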

[3] = test system: MCF7; test: Cytotoxicity against human MCF7 cells after 72 hrs by CellTiter-Glo assay; assay type: functional, cell-based; conditions: MCF7, 72 h; how it was run: as §1
[4] = Cytotoxicity against human Hs578Bst cells after 72 hrs by CellTiter-Glo assay; assay type: cell-based; how it was run: as §1
[5] = test system: Hs-578T; test: Cytotoxicity against human Hs578T cells after 72 hrs by CellTiter-Glo assay; assay type: functional, cell-based; how it was run: as §1
[6] = Cytotoxicity against human Hs578Bst cells at 40 uM after 72 hrs by CellTiter-Glo assay relative to untreated control; assay type: cell-based; how it was run: as §2
[7] = test system: T47D; test: Cytotoxicity against human T47D cells after 72 hrs by CellTiter-Glo assay; assay type: functional, cell-based; how it was run: as §1

| Structure (SMILES) | IC50 [1] [µM] | % toxicity [2] [%] | IC50 [3] [µM] | IC50 [4] [nM] | IC50 [5] [nM] | % toxicity [6] [%] | IC50 [7] [nM] |
| --- | --- | --- | --- | --- | --- | --- | --- |
| C[C@H]1O[C@@H](O[C@H]2CC[C@@]3(C)[C@@H](CC[C@@H]4[C@@H]3CC[C@]3(C)[C@](O)(C5=CC(=O)OC5)CC[C@]43O)C2)[C@H](O)[C@H](O)[C@@H]1O[C@@H]1O[C@H](CO)[C@@H](O)[C@H](O)[C@H]1O | > 40 | 56 | > 40 | 14200 | > 40000 | 38.2 | > 40000 |
| C[C@H]1O[C@@H](O[C@H]2CC[C@@]3(C)[C@@H](CC[C@@H]4[C@@H]3CC[C@]3(C)[C@@H](C5=CC(=O)OC5)CC[C@]43O)C2)[C@H](O)[C@H](O)[C@@H]1O[C@@H]1O[C@H](CO)[C@@H](O)[C@H](O)[C@H]1O | 2.52 | 91.5 | 5.3 | 43 | 593 | 51.7 | 1760 |
| O=c1c(O[C@@H]2OC[C@@H](O)[C@H](O)[C@H]2O[C@@H]2O[C@H](CO)[C@H](O)[C@H](O)[C@H]2O)c(-c2ccc(O)cc2)oc2cc(O)cc(O)c12 | > 40 | 32.7 | > 40 | > 40000 | > 40000 | 13.9 | > 40000 |
| C[C@]12CC[C@H](O[C@@H]3O[C@H](CO)[C@@H](O)[C@H](O)[C@H]3O)C[C@@H]1CC[C@@H]1[C@@H]2CC[C@]2(C)[C@@H](C3=CC(=O)OC3)CC[C@]12O [DESGLUCOUZARIN] | 18.1 | 85.5 | 17 | 1050 | 6280 | 51.6 | 11700 |
| C[C@]12CC[C@H](O)C[C@H]1CC[C@@H]1[C@@H]2CC[C@]2(C)[C@@H](C3=CC(=O)OC3)CC[C@]12O [DIGITOXIGENIN] | 4.42 | 92.3 | 9.1 | 150 | 1020 | 49.8 | 2530 |
| C[C@H]1O[C@@H](O[C@H]2[C@@H](O)C[C@H](O[C@H]3[C@@H](O)C[C@H](O[C@H]4CC[C@@]5(C)[C@H](CC[C@@H]6[C@@H]5C[C@@H](O)[C@]5(C)[C@@H](C7=CC(=O)OC7)CC[C@]65O)C4)O[C@@H]3C)O[C@@H]2C)C[C@H](O)[C@@H]1O [DIGOXIN] | 1.08 | 93.5 | 4.7 | 40 | 251 | 47.7 | 660 |
| COc1cccc2c1C(=O)c1c(O)c3c(c(O)c1C2=O)C[C@@](O)(C(=O)CO)C[C@@H]3O[C@H]1C[C@H](N)[C@H](O)[C@H](C)O1 [DOXORUBICIN] | 0.21 | 98.3 | 1.54 | 180 | 546 | 64.3 | 1900 |
| C[C@@H]1O[C@@H](O[C@H]2C[C@@H](O)[C@]3(CO)[C@H]4[C@H](O)C[C@]5(C)[C@@H](C6=CC(=O)OC6)CC[C@]5(O)[C@@H]4CC[C@]3(O)C2)[C@H](O)[C@H](O)[C@H]1O [OUABAIN] | 0.403 | 93 | 10.6 | 6 | 110 | 55.8 | 385 |
| C[C@]12CC[C@H](O[C@@H]3O[C@H](CO[C@@H]4O[C@H](CO)[C@@H](O)[C@H](O)[C@H]4O)[C@@H](O)[C@H](O)[C@H]3O)C[C@@H]1CC[C@@H]1[C@@H]2CC[C@]2(C)[C@@H](C3=CC(=O)OC3)CC[C@]12O [UZARIN] | 19.4 | 84 | 11.6 | 760 | 4580 | 54.7 | 9500 |
